Assays:
Type in all cases: functional
RAW264.7 = test: Cytotoxicity against mouse RAW264.7 cells assessed as cell viability after 24 hrs by WST-1 assay; details: RAW264.7, 24 h, read-out: LD50 (the source's name)
Summary of the method: (§1)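 Cells from ATCC grown in McCoy's 5A with 10% FBS, penicillin (100 units/mL) and streptomycin (100 μg/mL) at 37 °C, 5% CO2. Seeded at 1 × 10^4 cells per well with a range of compound concentrations for 24 h. Viability read by WST-1. LD50 values reported as mean ± SD (n = 5).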

Jurkat = test: Cytotoxicity against human Jurkat cells assessed as cell viability after 24 hrs by WST-1 assay; details: read-out: LD50 (the source's name); summary of the method: as §1
HCT-116 = test: Cytotoxicity against human HCT116 cells assessed as cell viability after 24 hrs by WST-1 assay; details: HCT-116, 24 h, read-out: LD50 (the source's name); summary of the method: as §1
MOLT-4 = test: Cytotoxicity against human MOLT4 cells assessed as cell viability after 24 hrs by WST-1 assay; details: MOLT-4, 24 h, read-out: LD50 (the source's name); summary of the method: as §1
MCF7 = test: Cytotoxicity against human MCF7 cells assessed as cell viability after 24 hrs by WST-1 assay; details: MCF7, 24 h, read-out: LD50 (the source's name); summary of the method: as §1
HeLa = test: Cytotoxicity against human HeLa cells assessed as cell viability after 24 hrs by WST-1 assay; details: read-out: LD50 (the source's name); summary of the method: as §1

| SMILES | CC50 (RAW264.7) [µM] | CC50 (Jurkat) [µM] | CC50 (HCT-116) [µM] | CC50 (MOLT-4) [µM] | CC50 (MCF7) [µM] | CC50 (HeLa) [µM] |
| --- | --- | --- | --- | --- | --- | --- |
| CCCCCCC(O)c1c(O)ccc(O)c1CO (stereo not drawn) | 55.4 | > 100 | 69.7 | > 100 | > 100 | > 100 |
| CCCCC/C=C/c1c(O)ccc(O)c1CO | 5.6 | 3.1 | 5.8 | 3 | 14.8 | 24.6 |
| CCCCC/C=C/C1=C(CO)C(=O)C[C@H](O)[C@@H]1O | > 100 | > 100 | > 100 | > 100 | > 100 | > 100 |
| CCCCC/C=C/C1=C(CO)C(=O)[C@H]2O[C@H]2[C@@H]1O | 6.5 | 20 | 6.4 | 11.2 | 75 | 77.8 |
| CCCCCCCc1c(O)ccc(O)c1CO | 20.1 | 8.2 | 61.8 | 5.9 | 93 | 77.6 |
| CCCCCCC(O)c1cccc(O)c1CO (stereo not drawn) | 26.2 | 8.3 | 66 | 6.2 | > 100 | 64.2 |
| CCCCC/C=C/C1=C(CO)[C@H](O)[C@H]2O[C@H]2[C@@H]1O | > 100 | > 100 | > 100 | > 100 | > 100 | > 100 |
| Nc1ccn([C@@H]2O[C@H](CO)[C@@H](O)C2(F)F)c(=O)n1 [GEMCITABINE] | 0.005 | 0.012 | 0.005 | 0.008 | 0.004 | 0.023 |

— ChEMBL document CHEMBL3286175, “Cytotoxic alkylated hydroquinone, phenol, and cyclohexenone derivatives from Aspergillus violaceofuscus Gasperini” (2014)
